Sampled rows, rich in hits. Any-hit rate of the full collection: about 1.9%.
CHRM4 PAM = human M4 muscarinic receptor positive allosteric modulators, primary screen, CHO-K1 cells, Fluo-8 calcium fluorescence. activation, % at 3 µM. Muscarinic acetylcholine receptor M4 (Homo sapiens), P08173. hit rate 0.4% among 360,000. CHO-K1 hM4/Gqi5, ACh EC20; 0% = ACh EC20, 100% = maximal ACh;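 active = activation above its plate's cutoff, the mean activation of sample wells plus 3 SD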
Target sequence (P08173 whole entry, looked up): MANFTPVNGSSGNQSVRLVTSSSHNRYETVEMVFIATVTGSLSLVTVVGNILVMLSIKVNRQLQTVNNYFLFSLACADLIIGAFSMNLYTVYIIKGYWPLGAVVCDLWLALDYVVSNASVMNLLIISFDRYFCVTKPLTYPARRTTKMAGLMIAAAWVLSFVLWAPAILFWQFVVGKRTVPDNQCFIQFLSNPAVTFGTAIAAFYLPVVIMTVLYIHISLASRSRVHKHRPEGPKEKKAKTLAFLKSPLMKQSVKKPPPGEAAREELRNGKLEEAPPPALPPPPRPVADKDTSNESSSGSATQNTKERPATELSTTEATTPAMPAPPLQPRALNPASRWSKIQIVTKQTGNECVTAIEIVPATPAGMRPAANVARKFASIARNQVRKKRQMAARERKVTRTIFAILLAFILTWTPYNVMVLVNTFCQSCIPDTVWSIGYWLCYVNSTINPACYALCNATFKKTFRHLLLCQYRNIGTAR
CHRM5 agonist = human M5 muscarinic receptor agonists, primary screen, CHO-K1 cells, Fluo-8 calcium fluorescence | AID 624037, 2012 | CHO-K1 hM5 cells; 0% DMSO wells, 100% maximal acetylcholine response | hit rate 0.19% among 360,000 | Muscarinic acetylcholine receptor M5 (Homo sapiens), P08912 | activation, % at 3 µM;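 active = activation above the run's mean over test compounds plus 3 SD, cut at about 23% in these data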;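 also: signal is peak over basal fluorescence ratio across the kinetic read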
M5 PAM = human M5 muscarinic receptor positive allosteric modulators, primary screen, CHO-K1 cells, Fluo-8 calcium fluorescence; Muscarinic acetylcholine receptor M5 (Homo sapiens), P08912; CHO-K1 hM5, ACh EC20 PAM; 0% = ACh EC20, 100% = ACh EC100; activation, % at 3 µM; hit rate 0.3% among 360,000; AID 624038, 2012;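 active = activation above the run cutoff, the mean activation of all test compounds plus 3 SD, cut at about 18% in these data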
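Assay system: CHO-K1 hM5 cells / Incubation: Fluo-8 loading 80 min at 37 °C plus 30 min room temperature / Technique: Fluo-8 calcium dye fluorescence, kinetic read / Repeats: single replicate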
CHRM4 agonist = human M4 muscarinic receptor agonists, primary screen, CHO-K1 cells, Fluo-8 calcium fluorescence; hit rate 0.14% among 360,000; Muscarinic acetylcholine receptor M4 (Homo sapiens), P08173; AID 624127, 2012; CHO-K1 hM4/Gqi5; vehicle 0%, full acetylcholine response 100%; activation, % at 3 µM;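 active = activation above the run mean over all test wells plus 3 SD, cut at about 32% in these data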;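 also: peak over basal fluorescence ratio per well then scaled between controls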
M5 antag = human M5 muscarinic receptor antagonists, primary screen, CHO cells, Fluo-8 calcium fluorescence; AID 624040, 2012; Muscarinic acetylcholine receptor M5 (Homo sapiens), P08912; CHO-hM5 cells, ACh EC80; hit rate 0.59% among 360,000; inhibition, % at 3 µM;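 active = inhibition above a per-plate cutoff, the mean of that plate's test compounds plus 3 SD, cut at about 27% in these data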
M4 antag = human M4 muscarinic receptor antagonists, primary screen, CHO cells, Fluo-8 calcium fluorescence; CHO-hM4 cells, ACh EC80; hit rate 0.73% among 360,000; Muscarinic acetylcholine receptor M4 (Homo sapiens), P08173; AID 624125, 2012; inhibition, % at 3 µM;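 active = inhibition above its plate's cutoff, the mean inhibition of sample wells plus 3 SD, cut at about 27% in these data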
Of the large screens only hits and unclear results are named; the others gave an inactive call; ! = a repeat was not active.

O=C(Nc1ccon1)c1ccc(OC2CCCC2)cc1	M4 antag 38.2
O=C1CC(=C(c2ccccc2)c2ccccc2)C(=O)N1CCCCN1CCN(c2ccccc2)CC1	M4 antag 34
CCn1c(C)nc2cc(C(=O)OC(C(F)(F)C(F)F)C(F)(F)C(F)F)ccc21	M5 antag 38.5
CN(Cc1ccc(OC(F)F)cc1)C(=O)c1cccc(S(=O)(=O)N2CCN(c3ccccc3)CC2)c1	M5 antag 29, M4 antag 39
COc1ccc2nccc(/C=C/c3ccnc4ccc(OC)cc34)c2c1	none
COc1ccccc1NS(=O)(=O)c1cccc(NC(=O)Nc2ccc(Cl)cc2)c1	M5 antag 66, M4 antag 46
COc1ccccc1NS(=O)(=O)c1cccc(NC(=O)Nc2ccccc2)c1	CHRM4 agonist 35, M5 antag 59, M4 antag 61
CCN(CC)CC(=O)Nc1c(C)cccc1C	M4 antag 27!
CC(=NO)c1ccc2c(c1)Cc1cc([N+](=O)[O-])ccc1-2	none
O=C(c1cccc(C(F)(F)F)c1)N1CCCCCC1	none
NC(=O)c1ccccc1N/C=C/C(=O)c1ccc(F)cc1	none
Cc1cc(Nc2ccccc2)nc(NCc2ccccc2)n1	M5 antag 30
O=C(Nc1ccccc1)Nc1ccc2nnsc2c1	M5 antag 44, M4 antag 30
Cc1ccc2c(c1)N(S(=O)(=O)c1ccc(F)cc1)C(C(C)(C)C)CO2 (centres undefined)	none
CCN1CCN(c2ccc(S(=O)(=O)N3CCOCC3)cc2NC(=O)CCOc2ccccc2)CC1	M5 antag 29
Cc1ccc(NC(=O)C(=O)NN=C2CCCC2)cc1C	none
COc1ccc(CCN(C)C(=O)c2ccc(S(=O)(=O)Nc3ccccc3F)cc2)cc1OC	none
O=C(OCn1ncc(Br)c(Br)c1=O)c1ccccc1Cl	none
O=C(CCN1C(=O)NC2(CCCC2)C1=O)Nc1ccc(-c2nc3ccccc3s2)cc1	M4 antag 27
Cc1ccccc1NC(=O)CSc1[nH]c(=O)cc(C)c1C#N	none
COc1cc(-c2nc3ccc(C)cn3c2NCc2ccccc2)ccc1SC1CCCCC1	none
CC(C)NS(=O)(=O)c1cccc2nsnc12	CHRM4 PAM 27.4
CC(CCC(C)C(C)(C)C)[C@@H]1CC[C@H]2C3C[C@H](OS(O)(=S)=S)[C@H]4C[C@H](OS(O)(=S)=S)[C@@H](OS(O)(=S)=S)C[C@]4(C)[C@H]3CC[C@]12C (some centres undefined) (tested in a mixture with another compound)	CHRM4 agonist 81, M4 antag 51
CN(C)CCOc1ccc2c(c1)Sc1ccccc1CC2=O	none
COc1cc2c(cc1OC)C(c1ccccc1[N+](=O)[O-])=NCC2	none
CCOC(=O)/C(C#N)=N/Nc1ccc(S(=O)(=O)N2CCc3ccccc32)cc1	M5 antag 27
Cc1ccc(S(=O)(=O)N(C)C)cc1NC(=O)COC(=O)COc1ccc2c(c1)CCC2	none
OCCNCc1cccc(-c2ccccc2)c1O	none
CCCCN1C(=O)C(=O)N(CC(=O)Nc2cc(Cl)ccc2OC)C1=O	CHRM4 PAM 23.8
CCN1C(=O)C(=O)N(CC(=O)N2CCC(C)Sc3ccccc32)C1=O (centres undefined)	none
COC(=O)[C@]1(C)CCC[C@@]2(C)C3CC[C@]4(OC(C)=O)C[C@@]3(CCC21)CC4=O (some centres undefined)	none
COc1ccccc1N(CC(=O)NCc1ccccc1)C(=O)CCC(=O)Nc1nccs1	none
N#CCCN1CCCc2cc(N=Nc3ccc(C(F)(F)F)cc3)ccc21	M5 PAM 20
CC(O)CN(CC(C)O)c1ccc2c(c1)Cc1cc([N+](=O)[O-])ccc1-2 (centres undefined)	CHRM5 agonist 527, CHRM4 agonist 90, M5 antag 73, M4 antag 34
O=C(c1cccc(Br)c1)N1CCN(c2ccc(N3CCOCC3)nn2)CC1	none
CCNc1nc(NC(C)C)nc(NS(=O)(=O)c2ccc(N)cc2)n1	CHRM4 PAM 30
CCCCCCCCCCCCN1[C@@H](CC(=O)OC)c2cc(F)ccc2S1(=O)=O	CHRM4 PAM 30
COc1ccc(NC(=O)CCNC(=O)C2CCN(S(=O)(=O)c3ccc(OC)cc3)CC2)cc1	none
Cc1ccc(C(C)C)cc1OCCn1cncn1	none
COc1ccc(CN2CCNC(=O)C2CC(=O)N(Cc2nccn2C)C(C)C)c(OC)c1 (centres undefined)	CHRM4 PAM 31
CN(CC(=O)Nc1ccc(Cl)c(C(F)(F)F)c1)C(=O)c1ccc(N2CCOCC2)c([N+](=O)[O-])c1	none
Clc1ccc2nnc(Cl)n2n1	CHRM4 PAM 19
CC1=C(C(=O)OCC2CCCO2)C(c2ccncc2)C2=C(CCCC2=O)N1 (centres undefined)	none
Cc1ccc(S(=O)(=O)N2CCCC2C(=O)NCc2ccccc2Cl)cc1 (centres undefined)	M5 PAM 19
O=C(C[n+]1ccccc1)Nc1ccccc1Br	none
C[N+]1(CCOC(=O)C2(c3ccccc3)CCCC2)CCCCC1	M5 antag 98, M4 antag 97
CC(=O)c1cccc(NC(=O)C(C)OC(=O)c2cccc(S(=O)(=O)N3CCN(C)CC3)c2)c1 (centres undefined)	CHRM5 agonist 44
CC(Sc1ccccc1)C(=O)N/N=C/c1cccnc1 (centres undefined)	none
Cc1cc(SCC(=O)c2cccs2)n2nc(C)c(-c3ccc(Cl)cc3)c2n1	CHRM4 PAM 23
Cc1cc(S(=O)(=O)N2CCN=C2c2ccccc2)c(C)cc1Cl	none
COC(=O)[C@@H]1C[C@@]2(O)[C@H](O)[C@H](O)[C@H](O)C[C@H]2N1Cc1cc(F)ccc1F	CHRM4 PAM 28.2
CCN(CC)CC#CCC(O)(c1ccccc1)C1CCCCC1 (centres undefined)	M5 antag 72, M4 antag 76
Cc1ccccc1C(=O)NNC(=S)NC(=O)c1cccs1	CHRM4 agonist 39.1
CCO[C@H]1OC(C(=O)NCc2ccccc2)=C[C@@H](c2ccc3c(c2)OCO3)[C@@H]1CCCO	CHRM5 agonist 25

Compound activity from PubChem BioAssay.
